Test results reported in ChEMBL document CHEMBL1153726, “Synthesis and anticancer activity of sclerophytin-inspired hydroisobenzofurans” (Bioorg Med Chem Lett, 2009).

How the values were obtained:
[1] = Antitumor activity against human KB3 cells after 96 hrs by MTT assay; assay type: functional, cell-based; settings: KB3, 96 h
How it was run: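 Human KB-3 carcinoma cells exposed to increasing compound concentrations; viability read by MTT colorimetric assay after 96 h. Values are means of triplicate assays, expressed relative to untreated controls.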

SK-MEL-28 = assay: Growth inhibition of human SK-MEL-28 cells after 96 hrs by MTT assay; assay type: functional; settings: SK-MEL-28, 96 h
How it was run: (§1)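 Tested in the NCI 60-cell-line panel in five-dose format; GI50 and LC50 values reported for each cell line.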

EKVX [2] = assay: Growth inhibition of human EKVX cells at 1 uM after 96 hrs by MTT assay; assay type: functional; parameters: scale not given: the % may be the effect or the level left
SNB-19 = assay: Growth inhibition of human SNB19 cells at 10 nM after 96 hrs by MTT assay; assay type: functional; parameters: scale not given: the % may be the effect or the level left
RXF 393 = assay: Growth inhibition of human RXF393 cells at 1 nM after 96 hrs by MTT assay; assay type: functional; parameters: scale not given: the % may be the effect or the level left
HCC 2998 [3] = assay: Growth inhibition of human HCC2998 cells at 10 nM after 96 hrs by MTT assay; assay type: functional; parameters: scale not given: the % may be the effect or the level left
EKVX [4] = assay: Growth inhibition of human EKVX cells at 10 nM after 96 hrs by MTT assay; assay type: functional; parameters: scale not given: the % may be the effect or the level left
PC-3 = assay: Growth inhibition of human PC3 cells at 1 uM after 96 hrs by MTT assay; assay type: functional; parameters: scale not given: the % may be the effect or the level left
A549 = assay: Growth inhibition of human A549 cells at 100 nM after 96 hrs by MTT assay; assay type: functional; parameters: scale not given: the % may be the effect or the level left
M14 [5] = assay: Growth inhibition of human M14 cells at 1 nM after 96 hrs by MTT assay; assay type: functional; parameters: scale not given: the % may be the effect or the level left
SF-295 = assay: Growth inhibition of human SF295 cells at 10 nM after 96 hrs by MTT assay; assay type: functional; parameters: scale not given: the % may be the effect or the level left
Malme-3M = assay: Growth inhibition of human MALME-3M cells at 1 nM after 96 hrs by MTT assay; assay type: functional; parameters: scale not given: the % may be the effect or the level left
HOP-62 = assay: Growth inhibition of human HOP62 cells after 96 hrs by MTT assay; assay type: functional; settings: HOP-62, 96 h
How it was run: (§2)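 Run in the NCI 60 human tumour cell line panel as a five-dose assay. GI50 and LC50 were reported for each cell line.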

NCI-H460 [6] = assay: Growth inhibition of human NCI-H460 cells at 10 uM after 96 hrs by MTT assay; assay type: functional; parameters: scale not given: the % may be the effect or the level left
T47D = assay: Growth inhibition of human T47D cells at 10 nM after 96 hrs by MTT assay; assay type: functional; parameters: scale not given: the % may be the effect or the level left
HCC 2998 [7] = assay: Growth inhibition of human HCC2998 cells after 96 hrs by MTT assay; assay type: functional; settings: HCC 2998, 96 h; how it was run: as §2
MDA-MB-435 = assay: Growth inhibition of human MDA-MB-435 cells at 100 nM after 96 hrs by MTT assay; assay type: functional; parameters: scale not given: the % may be the effect or the level left
HOP-92 = assay: Growth inhibition of human HOP92 cells after 96 hrs by MTT assay; assay type: functional; settings: HOP-92, 96 h; how it was run: as §2
CAKI-1 = assay: Growth inhibition of human Caki1 cells at 10 uM after 96 hrs by MTT assay; assay type: functional; parameters: scale not given: the % may be the effect or the level left
SK-OV-3 = assay: Growth inhibition of human SKOV3 cells at 100 nM after 96 hrs by MTT assay; assay type: functional; parameters: scale not given: the % may be the effect or the level left
OVCAR-8 = assay: Growth inhibition of human OVCAR8 cells at 1 nM after 96 hrs by MTT assay; assay type: functional; parameters: scale not given: the % may be the effect or the level left
NCI-H322M = assay: Growth inhibition of human NCI-H322M cells at 10 nM after 96 hrs by MTT assay; assay type: functional; parameters: scale not given: the % may be the effect or the level left
NCI-H23 = assay: Growth inhibition of human NCI-H23 cells at 100 nM after 96 hrs by MTT assay; assay type: functional; parameters: scale not given: the % may be the effect or the level left
SF-539 [8] = assay: Growth inhibition of human SF539 cells at 1 nM after 96 hrs by MTT assay; assay type: functional; parameters: scale not given: the % may be the effect or the level left
TK-10 = assay: Growth inhibition of human TK10 cells after 96 hrs by MTT assay; assay type: functional; settings: TK-10, 96 h; how it was run: as §1
A498 = assay: Growth inhibition of human A498 cells at 100 nM after 96 hrs by MTT assay; assay type: functional; parameters: scale not given: the % may be the effect or the level left
MDA-MB-231 [9] = assay: Growth inhibition of human MDA-MB-231 cells at 10 nM after 96 hrs by MTT assay; assay type: functional; parameters: scale not given: the % may be the effect or the level left
UACC-62 = assay: Growth inhibition of human UACC62 cells at 1 uM after 96 hrs by MTT assay; assay type: functional; parameters: scale not given: the % may be the effect or the level left
SF-539 [10] = assay: Growth inhibition of human SF539 cells at 100 nM after 96 hrs by MTT assay; assay type: functional; parameters: scale not given: the % may be the effect or the level left
LOX IMVI = assay: Growth inhibition of human LOXIMVI cells at 1 uM after 96 hrs by MTT assay; assay type: functional; parameters: scale not given: the % may be the effect or the level left
MDA-MB-231 [11] = assay: Growth inhibition of human MDA-MB-231 cells at 10 uM after 96 hrs by MTT assay; assay type: functional; parameters: scale not given: the % may be the effect or the level left
M14 [12] = assay: Growth inhibition of human M14 cells at 1 uM after 96 hrs by MTT assay; assay type: functional; parameters: scale not given: the % may be the effect or the level left
OVCAR-4 [13] = assay: Growth inhibition of human OVCAR4 cells at 1 nM after 96 hrs by MTT assay; assay type: functional; parameters: scale not given: the % may be the effect or the level left
NCI-H226 = assay: Growth inhibition of human NCI-H226 cells at 10 nM after 96 hrs by MTT assay; assay type: functional; parameters: scale not given: the % may be the effect or the level left
U-251 = assay: Growth inhibition of human U251 cells after 96 hrs by MTT assay; assay type: functional; settings: U-251, 96 h; how it was run: as §1
UO-31 = assay: Growth inhibition of human UO31 cells at 100 nM after 96 hrs by MTT assay; assay type: functional; parameters: scale not given: the % may be the effect or the level left
OVCAR-4 [14] = assay: Growth inhibition of human OVCAR4 cells at 100 nM after 96 hrs by MTT assay; assay type: functional; parameters: scale not given: the % may be the effect or the level left
NCI-H460 [15] = assay: Growth inhibition of human NCI-H460 cells at 10 nM after 96 hrs by MTT assay; assay type: functional; parameters: scale not given: the % may be the effect or the level left
KM12 = assay: Growth inhibition of human KM12 cells at 1 nM after 96 hrs by MTT assay; assay type: functional; parameters: scale not given: the % may be the effect or the level left
OVCAR-5 = assay: Growth inhibition of human OVCAR5 cells at 10 nM after 96 hrs by MTT assay; assay type: functional; parameters: scale not given: the % may be the effect or the level left
[16] = read-out: LC50 (the source's name)
[17] = read-out: Log10GI50 (converted)
[18] = read-out: Log10LC50 (converted)

## C=C(C)[C@H]1CC=C(C)C2=CO[C@@H](c3ccccc3F)[C@@H]21
[1]
  IC50: 1 µM
SK-MEL-28; read-out: GI50
  GI50: 10.5 µM
SK-MEL-28; [16]
  CC50: 47.1 µM
SK-MEL-28; [17]
  GI50: 10.5 µM
SK-MEL-28; [18]
  CC50: 46.8 µM
SK-MEL-28; read-out: Log10TGI (converted)
  TGI: 22.4 µM
SK-MEL-28; read-out: TGI
  TGI: 22.2 µM
EKVX [2]
  Activity: 23%
SNB-19
  Activity: 89%
RXF 393
  Activity: 94%
HCC 2998 [3]
  Activity: 89%
EKVX [4]
  Activity: 93%
PC-3
  Activity: 20%
A549
  Activity: 95%
M14 [5]
  Activity: 97%
SF-295
  Activity: 92%
Malme-3M
  Activity: 97%
HOP-62; read-out: GI50
  GI50: 10.1 µM
HOP-62; [16]
  CC50: 46.8 µM
HOP-62; [17]
  GI50: 10.2 µM
HOP-62; [18]
  CC50: 46.8 µM
HOP-62; read-out: Log10TGI (converted)
  TGI: 21.9 µM
HOP-62; read-out: TGI
  TGI: 21.8 µM
NCI-H460 [6]
  Activity: 92.68%
T47D
  Activity: 89%
HCC 2998 [7]; read-out: GI50
  GI50: 6.4 µM
HCC 2998 [7]; [16]
  CC50: 45.3 µM
HCC 2998 [7]; [17]
  GI50: 6.46 µM
HCC 2998 [7]; [18]
  CC50: 45.7 µM
HCC 2998 [7]; read-out: Log10TGI (converted)
  TGI: 19.5 µM
HCC 2998 [7]; read-out: TGI
  TGI: 19.3 µM
MDA-MB-435
  Activity: 84%
HOP-92; read-out: GI50
  GI50: 0.552 µM
HOP-92; [16]
  CC50: 26.8 µM
HOP-92; [17]
  GI50: 0.55 µM
HOP-92; [18]
  CC50: 26.9 µM
HOP-92; read-out: Log10TGI (converted)
  TGI: 5.75 µM
HOP-92; read-out: TGI
  TGI: 5.76 µM
CAKI-1
  Activity: -25%
SK-OV-3
  Activity: 98%
OVCAR-8
  Activity: 99%
NCI-H322M
  Activity: 84%
NCI-H23
  Activity: 85%
SF-539 [8]
  Activity: 91%
TK-10; read-out: GI50
  GI50: 8.93 µM
TK-10; [16]
  CC50: 88.9 µM
TK-10; [17]
  GI50: 8.91 µM
TK-10; [18]
  CC50: 89.1 µM
TK-10; read-out: Log10TGI (converted)
  TGI: 28.8 µM
TK-10; read-out: TGI
  TGI: 29.1 µM
A498
  Activity: 88%
MDA-MB-231 [9]
  Activity: 89%
UACC-62
  Activity: 29%
SF-539 [10]
  Activity: 84%
LOX IMVI
  Activity: 33%
MDA-MB-231 [11]
  Activity: 101.47%
M14 [12]
  Activity: 43%
OVCAR-4 [13]
  Activity: 91%
NCI-H226
  Activity: 89%
U-251; read-out: GI50
  GI50: 3.06 µM
U-251; [16]
  CC50: 37.7 µM
U-251; [17]
  GI50: 3.09 µM
U-251; [18]
  CC50: 38 µM
U-251; read-out: Log10TGI (converted)
  TGI: 14.1 µM
U-251; read-out: TGI
  TGI: 14.2 µM
UO-31
  Activity: 81%
OVCAR-4 [14]
  Activity: 76%
NCI-H460 [15]
  Activity: 97%
KM12
  Activity: 95%
OVCAR-5
  Activity: 84%
